Measurements gathered from unrelated publications.
Lines come from different studies, so protocols differ.
Target: Glycogen synthase kinase-3 alpha (GSK3A, Homo sapiens, UniProt P49840)

SMILES	test	conditions	remaining binding [%]
F[C@@H]1CCN(c2nccc(-c3cnn4ncccc34)n2)C1	binding	1 µM	100
CN1CCN(c2cnc3c(C4CCN(C(=O)c5ccc(OC(F)(F)F)cc5N)CC4)ncnc3c2)CC1	cell-free assay, competition with immobilised ligand	1 µM	100
Cc1cnc(Nc2ccc(C(=O)N3CCC(N4CCCC4)CC3)cc2)nc1-c1cc2ccccc2s1	binding, competition with immobilised ligand	1 µM	43
O=C(Nc1cccnn1)N1CCC(=Cc2cccc(Oc3ccc(C(F)(F)F)cn3)c2)CC1	cell-free assay, competition with immobilised ligand	1 µM	100
Cc1cnn2ncc(-c3ccnc(N(C)C)n3)c2c1	binding	1 µM	96
O=C(c1ccc(Nc2ncc(Cl)c(-c3ccc(Cl)s3)n2)cc1)N1CCC(N2CCCC2)CC1	binding, competition with immobilised ligand	1 µM	22
c1cnn2ncc(-c3ccnc(N4CCC45COC5)n3)c2c1	binding	1 µM	100
Nc1ncc2c(n1)-c1c([nH]c3ccc(C#CC4CC4)cc13)CCCC2	binding, competition with immobilised ligand	1 µM	57
FC(F)(F)Oc1cccc(-c2cnc3ccc(-c4ccncc4)nn23)c1	cell-free assay, competition with immobilised ligand	5 µM	44
Cn1nc(C(=O)NCc2ccc(C(=O)O)cc2)cc1-c1ccc2[nH]ccc2c1	cell-free assay, competition with immobilised ligand	0.1 µM	61
C[C@H]1CCN(c2nccc(-c3cnn4ncccc34)n2)C1	binding	1 µM	85
CCN1CCN(Cc2ccc(C(=O)Nc3ccc(C)c(Oc4ccc5c(c4)CC(=O)N5)c3)cc2C(F)(F)F)CC1	binding, competition with immobilised ligand	1 µM	100
O=C(NCCCN1CCOCC1)c1ccc(Nc2nccc(-c3cc4ccccc4s3)n2)cc1	binding, competition with immobilised ligand	1 µM	92
O=C(NCc1ncc(C(F)(F)F)cc1Cl)c1ccc2c(c1)C1(CCS(=O)(=O)CC1)[C@H](C1CC1)N2S(=O)(=O)c1ccc(F)cc1	cell-free assay, competition with immobilised ligand	1 µM	100
COc1ccnn2ncc(-c3ccnc(N(C)C)n3)c12	binding	1 µM	96
COc1ccc2c(O[C@@H]3C[C@H]4C(=O)N[C@]5(C(=O)O)CC5/C=C\CCCCC[C@H](NC(=O)OC5CCCC5)C(=O)N4C3)cc(-c3csc(NC(=O)C(C)C)n3)nc2c1C (stereo partly drawn)	cell-free assay, competition with immobilised ligand	1 µM	100
COc1ncc2cc3ccccc3nc2c1C#N	cell-free assay, competition with immobilised ligand	5 µM	94
N[C@H]1CCN(c2nccc(-c3cnn4ncccc34)n2)C1	binding	1 µM	86
O=C(NCC1CCOCC1)c1n[nH]cc1NC(=O)c1c(F)cccc1F	binding, competition with immobilised ligand	1 µM	0
Cc1nc(C2CCN(C(=O)c3ccc(OC(F)(F)F)cc3N)CC2)c2ncc(N3CCN(C)CC3)cc2n1	cell-free assay, competition with immobilised ligand	1 µM	85
CNC(=O)[C@@H]1CC[C@@H](n2c(-c3ccc4cnccc4c3)nc3ccc(C(=O)NCc4cccc(C(N)=O)c4)cc32)C1	binding, competition with immobilised ligand	1 µM	85
